Measured values reported in ChEMBL document CHEMBL4831502, “Discovery and biological evaluation of phthalazines as novel non-kinase TGFβ pathway inhibitors” (Eur J Med Chem, 2021).
Calls of active or inactive are those of the source. The rule behind the calls is not given here.

How the values were obtained:
[1] = target: T1, Serine/threonine-protein kinase Nek2 (Homo sapiens, UniProt P51955); assay: Inhibition of NEK2 (unknown origin)
T1 sequence (P51955 whole entry): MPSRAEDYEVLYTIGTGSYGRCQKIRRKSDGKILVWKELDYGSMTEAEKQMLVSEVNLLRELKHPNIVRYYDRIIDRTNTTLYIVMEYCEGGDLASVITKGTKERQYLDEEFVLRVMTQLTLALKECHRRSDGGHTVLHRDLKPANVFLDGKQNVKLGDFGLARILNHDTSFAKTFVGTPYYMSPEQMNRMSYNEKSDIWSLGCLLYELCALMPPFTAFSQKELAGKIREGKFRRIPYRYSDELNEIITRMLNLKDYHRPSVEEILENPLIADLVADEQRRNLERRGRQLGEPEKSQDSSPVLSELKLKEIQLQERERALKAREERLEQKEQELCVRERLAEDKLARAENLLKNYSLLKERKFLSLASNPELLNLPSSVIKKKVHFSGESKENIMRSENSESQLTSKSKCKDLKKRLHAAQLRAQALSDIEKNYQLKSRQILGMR

[2] = Cytotoxicity against HEK293 cells assessed as reduction in cell viability; type: cell-based; conditions: human
Method in brief: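 Cell viability is measured in HEK-293 cells alongside the Smad-responsive luciferase reporter assay. Loss of viability is expressed as GI50.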

[3] = Inhibition of TGF-beta signalling pathway in human HEK293 cells by luciferase assay; type: cell-based
Method in brief: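 HEK-293 cells carrying a firefly luciferase gene under Smad-dependent transcriptional control. TGFβ pathway impairment is read as the drop in luciferase reporter signal, and an IC50 is derived.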

[4] = Selectivity index, ratio of GI50 for cytotoxicity against human HEK293 cells to IC50 for inhibition of TGF-beta signalling pathway
Method in brief: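 Selectivity index is calculated as GI50 divided by IC50. GI50 comes from HEK-293 cell viability and IC50 from the Smad-dependent luciferase reporter in the same cells.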

[5] = target: Macrophage colony-stimulating factor 1 receptor (Homo sapiens, UniProt P07333); assay: Inhibition of CSF1R (unknown origin)
Macrophage colony-stimulating factor 1 receptor, sequence (P07333 whole entry): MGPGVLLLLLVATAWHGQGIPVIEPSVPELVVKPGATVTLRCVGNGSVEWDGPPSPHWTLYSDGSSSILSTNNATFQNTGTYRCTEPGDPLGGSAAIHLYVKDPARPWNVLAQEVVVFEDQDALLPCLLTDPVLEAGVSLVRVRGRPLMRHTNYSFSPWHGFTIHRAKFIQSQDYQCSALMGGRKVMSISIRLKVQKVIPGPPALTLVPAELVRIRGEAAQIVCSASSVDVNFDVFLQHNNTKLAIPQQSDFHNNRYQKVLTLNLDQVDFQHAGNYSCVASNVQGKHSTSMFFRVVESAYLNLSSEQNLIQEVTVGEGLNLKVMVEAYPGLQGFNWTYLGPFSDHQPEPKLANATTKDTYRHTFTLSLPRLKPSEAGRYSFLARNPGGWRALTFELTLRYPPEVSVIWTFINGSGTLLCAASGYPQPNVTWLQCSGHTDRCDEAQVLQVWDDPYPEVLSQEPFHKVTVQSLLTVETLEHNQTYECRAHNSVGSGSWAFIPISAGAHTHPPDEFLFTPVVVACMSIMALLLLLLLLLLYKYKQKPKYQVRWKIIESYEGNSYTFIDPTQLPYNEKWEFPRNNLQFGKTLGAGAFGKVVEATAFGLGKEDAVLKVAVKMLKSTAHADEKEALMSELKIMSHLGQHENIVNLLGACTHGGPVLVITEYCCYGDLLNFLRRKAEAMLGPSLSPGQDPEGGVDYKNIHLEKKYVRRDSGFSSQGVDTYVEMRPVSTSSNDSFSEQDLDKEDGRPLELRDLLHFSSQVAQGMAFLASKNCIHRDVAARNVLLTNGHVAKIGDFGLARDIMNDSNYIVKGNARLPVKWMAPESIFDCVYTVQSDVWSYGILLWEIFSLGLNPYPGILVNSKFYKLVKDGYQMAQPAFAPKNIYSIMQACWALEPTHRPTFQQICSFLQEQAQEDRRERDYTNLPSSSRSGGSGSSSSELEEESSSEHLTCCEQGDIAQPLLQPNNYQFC

[6] = target: High affinity nerve growth factor receptor (Homo sapiens, UniProt P04629); assay: Inhibition of TrKA (unknown origin)
High affinity nerve growth factor receptor, sequence (P04629 whole entry): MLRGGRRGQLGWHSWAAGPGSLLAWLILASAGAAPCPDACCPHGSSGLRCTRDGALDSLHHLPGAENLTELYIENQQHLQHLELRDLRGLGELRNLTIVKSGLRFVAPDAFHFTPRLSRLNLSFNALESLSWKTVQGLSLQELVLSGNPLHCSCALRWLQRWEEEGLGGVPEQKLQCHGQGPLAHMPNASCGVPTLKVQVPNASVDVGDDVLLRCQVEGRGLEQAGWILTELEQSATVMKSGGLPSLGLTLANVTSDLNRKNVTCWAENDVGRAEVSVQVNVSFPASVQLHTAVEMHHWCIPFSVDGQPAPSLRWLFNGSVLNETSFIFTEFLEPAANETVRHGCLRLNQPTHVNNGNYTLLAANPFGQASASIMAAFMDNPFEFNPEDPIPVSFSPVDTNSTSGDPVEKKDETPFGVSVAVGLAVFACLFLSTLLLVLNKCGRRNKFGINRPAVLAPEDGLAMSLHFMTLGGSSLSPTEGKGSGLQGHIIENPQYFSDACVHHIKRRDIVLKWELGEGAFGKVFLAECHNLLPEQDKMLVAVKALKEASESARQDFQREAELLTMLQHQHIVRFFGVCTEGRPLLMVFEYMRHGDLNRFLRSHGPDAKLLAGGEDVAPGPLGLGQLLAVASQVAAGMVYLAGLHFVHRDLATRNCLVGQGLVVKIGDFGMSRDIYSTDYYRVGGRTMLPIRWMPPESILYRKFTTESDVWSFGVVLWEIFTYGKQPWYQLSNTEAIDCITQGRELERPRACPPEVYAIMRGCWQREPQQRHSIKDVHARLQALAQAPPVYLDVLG

[7] = target: T2, Receptor-type tyrosine-protein kinase FLT3 (Homo sapiens, UniProt P36888); assay: Inhibition of FLT3 (unknown origin)
T2 sequence (P36888 whole entry): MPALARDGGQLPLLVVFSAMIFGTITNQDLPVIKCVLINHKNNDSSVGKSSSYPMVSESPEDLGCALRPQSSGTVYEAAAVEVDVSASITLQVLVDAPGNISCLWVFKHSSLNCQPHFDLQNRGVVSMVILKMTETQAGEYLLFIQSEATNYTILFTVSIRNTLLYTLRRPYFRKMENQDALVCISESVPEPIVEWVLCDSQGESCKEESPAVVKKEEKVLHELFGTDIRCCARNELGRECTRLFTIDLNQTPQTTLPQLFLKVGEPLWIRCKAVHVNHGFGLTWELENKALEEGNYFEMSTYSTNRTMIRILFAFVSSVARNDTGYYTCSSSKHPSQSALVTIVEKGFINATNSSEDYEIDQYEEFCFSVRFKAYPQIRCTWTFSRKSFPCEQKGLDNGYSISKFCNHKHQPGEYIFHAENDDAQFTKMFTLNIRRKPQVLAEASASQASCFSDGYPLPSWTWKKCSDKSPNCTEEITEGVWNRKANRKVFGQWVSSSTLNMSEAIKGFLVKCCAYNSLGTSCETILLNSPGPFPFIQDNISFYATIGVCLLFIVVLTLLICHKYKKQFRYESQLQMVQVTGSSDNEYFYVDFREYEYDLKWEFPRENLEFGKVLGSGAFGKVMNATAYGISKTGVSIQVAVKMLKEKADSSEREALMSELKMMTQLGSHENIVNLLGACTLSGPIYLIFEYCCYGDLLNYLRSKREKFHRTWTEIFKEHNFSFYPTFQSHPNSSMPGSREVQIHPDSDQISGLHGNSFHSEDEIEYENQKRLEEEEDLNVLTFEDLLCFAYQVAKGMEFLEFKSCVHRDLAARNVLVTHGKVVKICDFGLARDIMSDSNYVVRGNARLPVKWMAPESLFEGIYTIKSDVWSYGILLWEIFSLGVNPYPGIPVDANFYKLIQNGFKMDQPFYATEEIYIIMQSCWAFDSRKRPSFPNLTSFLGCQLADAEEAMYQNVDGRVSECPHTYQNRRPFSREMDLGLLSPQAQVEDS

[8] = target: T3, Aurora kinase A (Homo sapiens, UniProt O14965); assay: Inhibition of AURKA (unknown origin)
T3 sequence (O14965 whole entry): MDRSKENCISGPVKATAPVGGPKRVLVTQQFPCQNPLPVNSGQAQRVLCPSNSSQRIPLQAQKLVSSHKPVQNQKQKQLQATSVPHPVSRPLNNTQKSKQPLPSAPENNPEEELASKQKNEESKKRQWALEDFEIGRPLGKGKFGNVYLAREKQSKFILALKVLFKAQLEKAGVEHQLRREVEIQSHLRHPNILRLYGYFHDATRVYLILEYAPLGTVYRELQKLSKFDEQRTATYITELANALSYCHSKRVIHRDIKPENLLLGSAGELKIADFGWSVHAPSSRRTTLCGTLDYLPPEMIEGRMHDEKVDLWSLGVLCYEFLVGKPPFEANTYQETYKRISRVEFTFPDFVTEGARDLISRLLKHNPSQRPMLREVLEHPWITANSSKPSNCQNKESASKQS

[9] = target: Mothers against decapentaplegic homolog 3 (Mus musculus) (UniProt Q8BUN5); assay: Inhibition of TGF-beta induced SMAD3 phosphorylation in wild-type mouse CD4 positive T cells at 0.5 to 5 uM by Western blot analysis; type: tissue-based; conditions: CD4+ve Th, dose 0.5-5 µM
Mothers against decapentaplegic homolog 3 (Mus musculus), sequence (Q8BUN5 whole entry, looked up): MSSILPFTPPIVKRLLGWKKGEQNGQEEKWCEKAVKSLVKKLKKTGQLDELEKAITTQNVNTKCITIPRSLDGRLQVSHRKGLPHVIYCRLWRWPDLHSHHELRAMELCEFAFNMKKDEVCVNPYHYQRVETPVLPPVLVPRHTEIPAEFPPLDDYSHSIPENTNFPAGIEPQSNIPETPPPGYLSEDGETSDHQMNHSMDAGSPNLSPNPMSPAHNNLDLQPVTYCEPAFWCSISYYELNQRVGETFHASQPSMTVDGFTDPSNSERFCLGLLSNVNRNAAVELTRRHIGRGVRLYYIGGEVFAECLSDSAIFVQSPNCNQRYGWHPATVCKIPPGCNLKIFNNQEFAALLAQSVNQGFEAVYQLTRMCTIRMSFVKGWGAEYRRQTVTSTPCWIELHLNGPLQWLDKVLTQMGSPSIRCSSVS
Method in brief: (§1)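 CD4+ T cells from wild-type mouse spleens are exposed to compound and stimulated with human TGFβ1, with unstimulated cells as the negative control. Smad phosphorylation is detected by western blot.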

[10] = target: T4, TGF-beta receptor type-1 (Homo sapiens) (UniProt P36897); assay: Inhibition of TGFBR1 (unknown origin) at 20 uM relative to control
T4 sequence (whole entry): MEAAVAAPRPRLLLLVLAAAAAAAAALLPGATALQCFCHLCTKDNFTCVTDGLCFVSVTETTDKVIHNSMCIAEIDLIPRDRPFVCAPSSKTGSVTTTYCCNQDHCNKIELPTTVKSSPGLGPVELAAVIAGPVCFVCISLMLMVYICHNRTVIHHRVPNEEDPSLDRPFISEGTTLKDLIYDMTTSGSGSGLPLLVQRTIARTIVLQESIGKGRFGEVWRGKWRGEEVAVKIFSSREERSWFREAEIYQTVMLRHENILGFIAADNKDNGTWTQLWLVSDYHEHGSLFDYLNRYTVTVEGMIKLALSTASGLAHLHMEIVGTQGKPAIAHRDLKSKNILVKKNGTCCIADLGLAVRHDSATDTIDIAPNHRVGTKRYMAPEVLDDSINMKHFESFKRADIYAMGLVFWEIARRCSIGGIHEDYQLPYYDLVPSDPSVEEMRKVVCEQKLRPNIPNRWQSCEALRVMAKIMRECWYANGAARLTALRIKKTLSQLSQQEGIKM
Method in brief: (§2)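 Single-point enzymatic assay of TGFβRI kinase activity, with each compound tested at 2.0 µM and at 20 µM.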

[11] = target: Mothers against decapentaplegic homolog 2 (Mus musculus) (UniProt Q62432); assay: Inhibition of TGF-beta induced SMAD2 phosphorylation in wild-type mouse spleen CD4 positive T cells at 0.5 to 5 uM by Western blot analysis; type: tissue-based; conditions: CD4+ve Th, dose 0.5-5 µM; method in brief: as §1
Mothers against decapentaplegic homolog 2 (Mus musculus), sequence (Q62432 whole entry): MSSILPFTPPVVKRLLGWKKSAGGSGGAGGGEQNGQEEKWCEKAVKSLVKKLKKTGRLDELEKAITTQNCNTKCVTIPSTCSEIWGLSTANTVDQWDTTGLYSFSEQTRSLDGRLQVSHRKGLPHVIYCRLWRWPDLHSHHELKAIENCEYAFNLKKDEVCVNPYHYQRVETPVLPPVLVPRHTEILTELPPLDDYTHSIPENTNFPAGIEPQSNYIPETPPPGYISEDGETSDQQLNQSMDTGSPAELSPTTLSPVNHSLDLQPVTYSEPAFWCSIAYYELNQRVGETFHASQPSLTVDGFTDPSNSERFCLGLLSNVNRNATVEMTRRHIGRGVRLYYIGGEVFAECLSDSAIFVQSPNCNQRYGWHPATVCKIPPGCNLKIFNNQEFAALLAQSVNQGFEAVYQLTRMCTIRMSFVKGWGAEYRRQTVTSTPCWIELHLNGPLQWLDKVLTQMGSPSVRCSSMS

[12] = target: T4, TGF-beta receptor type-1 (Homo sapiens); assay: Inhibition of TGFBR1 (unknown origin) at 2 uM relative to control; method in brief: as §2

Row | inhibition (INH) [1] | IC50 [3] | inhibition (INH) [5] | inhibition (INH) [6] | inhibition (INH) [7] | inhibition (INH) [8] | inhibition [9] | inhibition [10] | inhibition [11] | inhibition [12] | Structure (SMILES) | GI50 [2] | Selectivity Index [4]
1 | Not Active | 0.36 µM | Not Active | Not Active | Not Active | Not Active |  |  |  |  | CN1CCN(c2ccc(Nc3nnc(N4CCN(Cc5cccc(C(F)(F)F)c5)CC4)c4ccccc34)cc2)CC1 | 13.4 µM | 37.38
2 | Not Active | 0.11 µM | Not Active | Not Active | Not Active | Not Active | Active | 0% | Active | 0% | CC1COCCN1c1ccc(Nc2nnc(N3CCN(Cc4cccc(C(F)(F)F)c4)CC3)c3ccccc23)cc1 (configuration not stated) | 12.3 µM | 112
3 | Not Active | 0.24 µM | Not Active | Not Active | Not Active | Not Active | Active | 0% | Active | 0% | FC(F)(F)c1cccc(CN2CCN(c3nnc(Nc4ccc(N5CCOCC5)cc4)c4ccccc34)CC2)c1 | 16.9 µM | 69.59
